High-throughput results deposited in PubChem by Broad Institute.
T cruzi growth-1: inhibitors of T. cruzi proliferation | hit rate 5.9% among 77,000 | AID 624255 | T. cruzi beta-gal in NIH3T3, GalScreen luminescence, 90 h | inhibition, % at 8.34 µM;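 active = mean inhibition above about 93%, with at least 55% of replicates each passing it, limit read from the data, passing the limit was not always enough; inconclusive = only one of those two conditions holds; inactive = neither condition holds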
IDH1 R132H inh: blocks human IDH1 R132H reductase activity. O75874. diaphorase/resazurin fluorescence, 60 min. inhibition, % at 10 µM. hit rate 0.18% among 70,000. AID 624101; in the data active = inhibition above about 34%; inconclusive = no clear call, values can overlap the other calls; inactive = below about 11%;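 note: 0% = DMSO and 100% = no enzyme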
Target sequence (O75874 whole entry R132H): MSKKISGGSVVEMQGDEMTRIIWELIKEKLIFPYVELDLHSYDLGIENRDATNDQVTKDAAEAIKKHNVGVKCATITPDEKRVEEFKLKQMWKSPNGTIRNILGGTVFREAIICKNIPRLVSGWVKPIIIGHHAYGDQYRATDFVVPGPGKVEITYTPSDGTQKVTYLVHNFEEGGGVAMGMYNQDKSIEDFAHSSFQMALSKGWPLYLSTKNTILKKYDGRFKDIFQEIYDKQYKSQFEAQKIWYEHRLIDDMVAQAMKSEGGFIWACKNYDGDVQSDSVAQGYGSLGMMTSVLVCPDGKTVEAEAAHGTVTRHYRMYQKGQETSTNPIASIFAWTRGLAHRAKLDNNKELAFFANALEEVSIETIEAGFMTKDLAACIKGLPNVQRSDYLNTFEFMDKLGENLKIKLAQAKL
KDM4C inh: KDM4C (human) demethylase inhibition; Q9H3R0; GST-KDM4C 2-372, H3K9me3 peptide, LANCE TR-FRET; inhibition, % at 12.5 µM; hit rate 0.15% among 96,000;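 active = mean replicate inhibition above about 25%, with at least 55% of replicates also reaching it, limit read from the data, passing the limit was not always enough; inconclusive = only one of those two conditions met; inactive = neither condition met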
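System: N-terminal GST-fused human GASC-1 (KDM4C) fragment, residues 2-372 / Amount: 10 nM GST-KDM4C in enzyme reaction / Also added: H3K9me3 peptide with Fe(II)/2OG / Times: 30 min demethylation and 1 h detection at room temperature / Signal: LANCE TR-FRET / Read-out basis: Fall in 671/618 emission ratio as inhibition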
T cruzi growth-2: Trypanosoma cruzi proliferation inhibition | shares compounds with T cruzi growth-1 | T. cruzi beta-gal in NIH3T3, GalScreen luminescence, 90 h | inhibition, % at 8.35 µM | hit rate 72% among 5,600;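 active = mean replicate inhibition above about 95% and at least 55% of replicates individually reaching it, limit read from the data; inconclusive = only one of the two criteria is met; inactive = neither criterion is met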
T cruzi growth-3: Trypanosoma cruzi proliferation inhibition; hit rate 21% among 5,600; inhibition, % at 2.09 µM; shares compounds with T cruzi growth-1; T. cruzi beta-gal in NIH3T3, GalScreen luminescence, 90 h;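 active = mean inhibition above about 95%, with at least 55% of replicates also reaching it, limit read from the data; inconclusive = meets just one of the two conditions; inactive = meets neither condition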;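 note: plate controls were neutral control median for no effect and positive control median for full effect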
3T3 cytotox: NIH/3T3 (mouse) viability loss. shares compounds with T cruzi growth-1. NIH/3T3 viability, CellTiter-Glo ATP luminescence, 90 h. cytotoxicity (signal decrease), % at 8.35 µM. hit rate 14% among 5,600. AID 651742;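 active = mean signal decrease across replicates above about 35% based on untreated-well scatter, with enough replicates individually passing, limit read from the data; inconclusive = no rule stated though some were filed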;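 note: 0% = median of neutral control wells and 100% = median of positive control wells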
3T3 cytotox 2: cytotoxicity in mouse NIH/3T3 fibroblasts. inhibition, % at 24.9 µM. hit rate 56% among 5,600. shares compounds with T cruzi growth-1. NIH/3T3 viability, CellTiter-Glo ATP luminescence, 90 h;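 active = mean loss of cell viability signal at or above a set limit, and enough replicates individually reaching it; inconclusive = meets only the mean limit or only the replicate share; inactive = meets neither condition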;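 note: 0% = median of neutral control wells and 100% = median of positive control wells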
* = called active by the depositor; ? = inconclusive; · = no result given; ! = a repeat was not active. Only a selection was taken, and hits are over-represented in it overall.

SMILES	T cruzi growth-1	IDH1 R132H inh	KDM4C inh	T cruzi growth-2	T cruzi growth-3	3T3 cytotox	3T3 cytotox 2
Cc1ccccc1-c1ccc([C@H]2[C@H]3CN(C(=O)CN4CCOCC4)CCCCN3[C@H]2CO)cc1	-1	·	-1	·	·	·	·
O=C(NCCSc1c(-c2ccc(Br)cc2)[nH]c2ccccc12)c1ccncc1	·	5	·	·	·	·	·
C[C@H]1CN([C@@H](C)CO)C(=O)c2cc(C#Cc3cccc(F)c3)cnc2O[C@H]1CN(C)C(=O)c1ccccc1F	80	0	12	·	·	·	·
O=C(CSc1nnc(-c2ccccc2)c(-c2ccccc2)n1)C1CC1	·	0	·	·	·	·	·
C[C@@H]1CCCCO[C@H](CN(C)C(=O)Nc2ccc3c(c2)OCO3)[C@H](C)CN([C@@H](C)CO)C(=O)c2cc(NS(=O)(=O)c3ccc(Cl)cc3)ccc2O1	?	·	·	102*	36	-7	-16
N#C[C@@H]1N[C@H](CO)[C@@H]1c1ccc(C#Cc2ccccc2F)cc1	79	·	-1	·	·	·	·
O=C(Nc1ccc(Cl)cc1Cl)NC(Cc1ccc(O)cc1)C(=O)O (stereo not given)	·	2	·	·	·	·	·
O=C(O)c1ccc(C(Nc2ccccn2)c2cc(Cl)c3cccnc3c2O)cc1 (stereo not given)	·	0	·	·	·	·	·
COC(=O)c1ccc(NC(=O)CN(C)S(=O)(=O)c2cc(Cl)ccc2Cl)cc1	·	0	·	·	·	·	·
COc1ccc(-c2cc(=O)[nH]c(SCC(=O)Nc3ccc(Oc4ccccc4)cc3)n2)cc1	·	0	·	·	·	·	·
O=C(C[C@@H]1C[C@@H]2c3cc(NS(=O)(=O)c4ccc(F)cc4)ccc3O[C@@H]2[C@@H](CO)O1)N1CCc2ccccc2C1	115*	0	-2	100*	13	16	13
O=C(Nc1ccc(Cl)cc1)N[C@H]1CC[C@@H](CCn2cc(-c3ccccc3F)nn2)O[C@H]1CO	154*	-1	1	79	25	1	41*
O=C(COc1ccc(S(=O)(=O)N2CCCC2)cc1Cl)Nc1ccccc1	·	0	·	·	·	·	·
C[C@@H]1CCCCO[C@H](CN(C)Cc2ccc3c(c2)OCO3)[C@H](C)CN([C@@H](C)CO)C(=O)c2cc(N(C)C)ccc2O1	-5	-1	·	·	·	·	·
O=C(CSc1nnc(-c2cccc(Cl)c2)n1-c1ccccc1)Nc1ccccc1-c1ccccc1	·	0	·	·	·	·	·
C[C@H](CO)N1C[C@H](C)[C@H](CN(C)Cc2ccc(C(=O)Nc3ccccc3N)cc2)Oc2c(NC(=O)C3CC3)cccc2C1=O	98*	·	0	106*	94	1	43*
COCCOC(=O)N1C(=O)[C@@]2(c3cc(C#CCC(C(=O)OC)C(=O)OC)ccc31)[C@H](C(=O)N1CCN(c3ncccn3)CC1)[C@H]1C(=O)O[C@H](c3ccccc3)[C@H](c3ccccc3)N1[C@@H]2c1ccccc1OCCO	·	0	·	·	·	·	·
C[C@H]1CN([C@@H](C)CO)S(=O)(=O)c2ccc(-c3ccccc3)cc2O[C@H]1CN(C)Cc1cncnc1	57	-7	-1	·	·	·	·
C[C@H]1CN([C@@H](C)CO)S(=O)(=O)c2ccc(C#Cc3ccccc3)cc2O[C@H]1CN(C)S(=O)(=O)c1ccccc1F	123*	0	-4	106*	?	16	-5
CO[C@@H]1CN(C)C(=O)c2cc(NC(C)=O)ccc2OC[C@H](C)N(C(=O)CC2CC2)C[C@H]1C	-4	0	0	·	·	·	·
CN1CCCCN2[C@H](CO)[C@H](c3ccc(-c4cccnc4)cc3)[C@H]2C1	88	·	0	·	·	·	·
COc1ccc(NC(=O)N(C)C[C@@H]2Oc3cc(C#CCC(C)C)ccc3S(=O)(=O)N([C@H](C)CO)C[C@H]2C)cc1	89	0	7	·	·	·	·
CCOC(=O)Cc1[nH]nc2c1C(C(C)C)C(C#N)=C(N)O2 (stereo not given)	·	0	·	·	·	·	·
O=C(NC[C@H]1[C@H](c2ccccc2)[C@H](CO)N1Cc1ccccn1)C1CCCC1	97*	·	1	48	-19	14	-1
C[C@H]1CCCCO[C@H](CN(C)S(=O)(=O)c2ccc(Cl)cc2)[C@@H](C)CN([C@@H](C)CO)C(=O)c2cc(NS(=O)(=O)c3cccs3)ccc2O1	114*	·	0	104*	62	8	-19
SMILES	T cruzi growth-1	IDH1 R132H inh	KDM4C inh	T cruzi growth-2	T cruzi growth-3	3T3 cytotox	3T3 cytotox 2
Cc1cc2oc(C(=O)Nc3nnc(SCc4ccccc4)s3)c(C)c2cc1C	·	1	·	·	·	·	·
COCC(=O)N1CCCCN2[C@@H](CO)[C@H](c3ccc(C#Cc4cccnc4)cc3)[C@@H]2C1	99*	·	0	93	36	13	22
OC[C@@H]1[C@@H](c2ccc(-c3ccccc3)cc2)[C@H]2CN(CCC(F)(F)F)CCCCN12	85	·	1	·	·	·	·
N#Cc1cccc(-c2ccc([C@H]3[C@@H](CO)N4CCCCN(Cc5ccccc5F)C[C@@H]34)cc2)c1	99*	·	-2	104*	77	14	97*
CS(=O)(=O)N1CCCCN2[C@H](C1)[C@@H](c1ccc(C#Cc3ccccn3)cc1)[C@@H]2CO	104*	·	-1	112*	45	6	1
C[C@H]1CN([C@@H](C)CO)C(=O)c2cc(C#CCN(C)C)cnc2O[C@@H]1CN(C)Cc1ccc(-c2ccccc2)cc1	108*	-4	2	107*	76	19	103*
O=C(Nc1ccc(I)cc1C(=O)NCC1CCCO1)c1ccco1 (stereo not given)	·	0	·	·	·	·	·
CC(C)NC(=O)N1CCCCN2[C@H](CO)[C@@H](c3ccc(C#C[C@@H](C)O)cc3)[C@H]2C1	47	·	2	·	·	·	·
C[C@@H]1CN([C@H](C)CO)C(=O)c2cc(NC(=O)Nc3ccc(C(F)(F)F)cc3)ccc2O[C@@H](C)CCCCO[C@@H]1CN(C)S(=O)(=O)c1ccc(Cl)cc1	103*	5	-4	106*	80	2	-6
C[C@H](CO)N1C[C@H](C)[C@H](CN(C)C(=O)NC2CCCCC2)OCCCC[C@H](C)Oc2ccc(NC(=O)Nc3ccc(C(F)(F)F)cc3)cc2C1=O	80	5	0	·	·	·	·
OC[C@H]1[C@@H](c2ccc(C#CC3(O)CCCC3)cc2)[C@H]2CN(Cc3ccncc3)CCCCN21	5	·	1	·	·	·	·
COc1cccc(NC(=O)N(C)C[C@@H]2Oc3ncc(C#Cc4cccnc4)cc3C(=O)N([C@@H](C)CO)C[C@H]2C)c1	81	-3	-2	·	·	·	·
Cc1noc(C)c1S(=O)(=O)Nc1ccc2c(c1)C(=O)N([C@@H](C)CO)C[C@@H](C)[C@@H](CN(C)Cc1ccc(C(F)(F)F)cc1)OCCCC[C@H](C)O2	103*	0	-1	89	110*	0	60*
O=C(Nc1ccc(Cl)cc1)N[C@@H]1CC[C@H](CCn2cc(-c3ccccc3F)nn2)O[C@H]1CO	25	0	-1	·	·	·	·
C[C@@H]1CN([C@@H](C)CO)C(=O)c2cc(C#CCc3ccccc3)cnc2O[C@H]1CN(C)C(=O)C1CCCCC1	114*	·	0	105*	36	-28	106*
C[C@@H]1CN([C@@H](C)CO)S(=O)(=O)c2ccc(C3=CCCCC3)cc2O[C@H]1CN(C)CC1CCCC1	123*	0	0	102*	73	120*	106*
CO[C@@H]1CN(C)C(=O)c2ccc(NC(=O)c3nc4ccccc4s3)cc2OC[C@@H](C)N(Cc2cccnc2)C[C@H]1C	73	·	-3	·	·	·	·
